# Test results: article PMC6431256 (Biochemistry, 2018)
# Target: full-length Pin1 (Pin1FL) (Homo sapiens, UniProt Q13526)
# Assay: NMR 15N-1H HSQC titration, binding to full-length Pin1
# In short: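 15N-labeled Pin1FL and Pin1WW were expressed separately in M9 medium with 15NH4Cl, induced with 1 mM IPTG at OD600 0.5 for 4 h, and purified by Ni affinity and gel filtration (20 mM HEPES pH 7.5, 50 mM NaCl, 5 mM EDTA; Pin1FL with 1 mM TCEP). Unlabeled phosphopeptides (dialyzed into matching buffer) were titrated at 0–637 µM into 100 µM protein. 1H-15N HSQC spectra were recorded at 25 °C and 600 MHz. Apparent KD was fitted from chemical shift changes, with 15N weighted 0.17.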
# full-length Pin1 (Pin1FL), sequence (Q13526 whole entry): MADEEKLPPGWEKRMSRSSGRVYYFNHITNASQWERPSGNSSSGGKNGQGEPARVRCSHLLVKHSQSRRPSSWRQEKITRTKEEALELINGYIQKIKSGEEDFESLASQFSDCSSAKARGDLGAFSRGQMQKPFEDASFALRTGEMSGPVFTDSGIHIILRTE
substance,measurement,setting,value
KVAKpSPKKAKAW [H1.5],interaction strength with Pin1 among H1 peptides,"Pin1FL and Pin1WW, in words",fairly low affinity
same,apparent affinity for full-length Pin1 relative to WW domain,compared with Pin1WW,decrease
